Results: publication PMC6376552 (Antiviral Chemistry & Chemotherapy, 2019)
Where two headings read alike, the source gives them in different places.

Tests used:
Assay type in all cases: cell-based
[1] = test system: HIV-1 encoding RT mutation Y181C; assay: MT-4 antiviral assay against HIV-1 encoding RT mutation Y181C; details: Human immunodeficiency virus 1, MT4, read-out: EC50 Y181C
MT-4 cytotoxicity assay = details: human, MT-4 cells (mock-infected), CC50, MT-4 cell line, n = 3
HIV-1 (IIIB strain) = assay: MT-4 antiviral cytoprotection assay, five-day multi-cycle, wild type HIV-1; details: for SI (selectivity index): CC50/EC50 ratio, MT-4; for SI (selectivity index) / anti-HIV activity in words: wild type; for anti-HIV activity in words: MT-4 cells
In short: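 MT-4 cells were pre-infected with a fresh 1:250 dilution of concentrated HIV-1 IIIB stock, or mock-infected for cytotoxicity. Test compound was serially diluted 1:3 in DMSO, then 200-fold into RPMI with 10% FBS and 1% P/S. Controls were no-drug and 5 µM AZT. After 5 days at 37°C, viability was read by CellTiter-Glo luminescence. EC50/CC50 were taken as 50% signal decrease from sigmoidal fits; SI = CC50/EC50.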

[2] = test system: HIV-1 encoding RT mutation K103N; assay: MT-4 antiviral assay against HIV-1 encoding RT mutation K103N; details: Human immunodeficiency virus 1, MT4, read-out: EC50 K103N
MT-4 cells = assay: MT-4 cytotoxicity assay; details: MT-4 cell line, n = 3
[3] = Human immunodeficiency virus 1, IIIB, MT4, read-out: EC50 w.t.

Molecule | EC50 [1] [nM] | CC50 at 5 days (MT-4 cytotoxicity assay) [nM] | SI (selectivity index) (HIV-1 (IIIB strain)) | EC50 (HIV-1 (IIIB strain); [3]) [nM] | anti-HIV activity in words (HIV-1 (IIIB strain)) | EC50 [2] [nM] | CC50 (MT-4 cells) [nM] | EC50 (HIV-1 (IIIB strain); read-out: EC50 w.t., MT-4 cell line, HIV-1 IIIB wild type, n = 3) [nM]
N#Cc1ccc(Nc2nc(N)cc(C(=O)c3c(F)cc(F)cc3F)n2)cc1 [Compound 14, 4-((4-amino-6–(2,4,6-trifluorobenzoyl)pyrimidin-2-yl)amino)benzonitrile] | 3900 | 24300 | 935 | 26 | low nanomolar activities | 1700 | – | –
4-((4-amino-6–(2,6-difluoro-4-methoxybenzoyl)pyrimidin-2-yl)amino)benzonitrile [Compound 15] | – | – | – | – | micromolar range | – | 7700 | 2200
COc1cc(F)c(Oc2cc(OC)nc(Nc3ccc(C#N)cc3)n2)c(F)c1 [Compound 31, 4-((4–(2,6-difluoro-4-methoxyphenoxy)-6-methoxypyrimidin-2-yl)amino)benzonitrile] | 4370 | 15800 | 832 | 19 | – | 444 | – | –
COc1cc(Oc2c(F)cc(F)cc2F)nc(Nc2ccc(C#N)cc2)n1 [Compound 32, 4-((4-methoxy-6–(2,4,6-trifluorophenoxy)pyrimidin-2-yl)amino)benzonitrile] | 7700 | 50000 | 926 | 54 | – | 560 | – | –
COc1cc(F)c(C(=O)c2cc(N)nc(Nc3ccc(C#N)cc3)n2)c(F)c1 [Compound 13, 4-((4-amino-6–(2,6-difluoro-4-methoxybenzoyl)pyrimidin-2-yl)amino)benzonitrile] | 797 | 19600 | 4900 | 4 | low nanomolar activities | 226 | – | –
COc1cc(F)c(Nc2cc(Cl)nc(Nc3ccc(C#N)cc3)n2)c(F)c1 [Compound 29, 4-((4-chloro-6-((2,6-difluoro-4-methoxyphenyl)amino)pyrimidin-2-yl)amino)benzonitrile] | 651 | 16000 | 2667 | 6 | – | 204 | – | –
COc1cc(F)c(Oc2cc(N)nc(Nc3ccc(C#N)cc3)n2)c(F)c1 [Compound 35, 4-((4-amino-6–(2,6-difluoro-4-methoxyphenoxy)pyrimidin-2-yl)amino)benzonitrile] | 637 | 21700 | 10,850 | 2 | – | 36 | – | –
COc1cc(F)c(Nc2cc(OC)nc(Nc3ccc(C#N)cc3)n2)c(F)c1 [Compound 33, 4-((4-((2,6-difluoro-4-methoxyphenyl)amino)-6-methoxypyrimidin-2-yl)amino)benzonitrile] | – | 39000 | 5571 | 7 | – | – | – | –
N#Cc1ccc(Nc2nc(Cl)cc(Nc3c(F)cc(F)cc3F)n2)cc1 [Compound 30, 4-((4-chloro-6-((2,4,6-trifluorophenyl)amino)pyrimidin-2-yl)amino)benzonitrile] | 2000 | 10200 | 378 | 27 | – | 1020 | – | –
COc1cc(C(=O)c2c(F)cc(F)cc2F)nc(Nc2ccc(C#N)cc2)n1 [Compound 22, 4-((4-methoxy-6–(2,4,6-trifluorobenzoyl)pyrimidin-2-yl)amino)benzonitrile] | – | 9160 | 19.4 | 473 | – | – | – | –
COc1cc(F)c(C(=O)c2nc(N)cc(Nc3ccc(C#N)cc3)n2)c(F)c1 [Compound 11, 4-((6-amino-2–(2,6-difluoro-4-methoxybenzoyl)pyrimidin-4-yl)amino)benzonitrile] | – | 6240 | 7.14 | 874 | micromolar range | – | – | –
N#Cc1ccc(Nc2cc(N)nc(C(=O)c3c(F)cc(F)cc3F)n2)cc1 [Compound 12, 4-((6-amino-2–(2,4,6-trifluorobenzoyl)pyrimidin-4-yl)amino)benzonitrile] | – | 42000 | 24.3 | 1730 | micromolar range | – | – | –
N#Cc1ccc(Nc2nc(N)cc(Oc3c(F)cc(F)cc3F)n2)cc1 [Compound 36, 4-((4-amino-6–(2,4,6-trifluorophenoxy)pyrimidin-2-yl)amino)benzonitrile] | 6660 | 19600 | 293 | 67 | – | 67 | – | –
COc1cc(Nc2c(F)cc(F)cc2F)nc(Nc2ccc(C#N)cc2)n1 [Compound 34, 4-((4-methoxy-6-((2,4,6-trifluorophenyl)amino)pyrimidin-2-yl)amino)benzonitrile] | 2020 | 9990 | 454 | 22 | – | 1210 | – | –
Cc1cc(C(=O)c2c(F)cc(F)cc2F)nc(Nc2ccc(C#N)cc2)n1 [Compound 18, 4-((4-methyl-6–(2,4,6-trifluorobenzoyl)pyrimidin-2-yl)amino)benzonitrile] | – | 57100 | – | 160 | – | – | – | –
COc1cc(F)c(Nc2cc(N)nc(Nc3ccc(C#N)cc3)n2)c(F)c1 [Compound 37, 4-((4-amino-6-((2,6-difluoro-4-methoxyphenyl)amino)pyrimidin-2-yl)amino)benzonitrile] | 437 | 17200 | 5733 | 3 | – | 62 | – | –
N#Cc1ccc(Nc2cc(C(=O)c3c(F)cc(F)cc3F)nc(N)n2)cc1 [Compound 16, 4-((2-amino-6–(2,4,6-trifluorobenzoyl)pyrimidin-4-yl)amino)benzonitrile] | – | 981 | 0.025 | 40000 | micromolar range | – | – | –
N#Cc1ccc(Nc2nc(N)cc(Nc3c(F)cc(F)cc3F)n2)cc1 [Compound 38, 4-((4-amino-6-((2,4,6-trifluorophenyl)amino)pyrimidin-2-yl)amino)benzonitrile] | 13700 | 34800 | 1289 | 27 | – | 1650 | – | –
Cc1cc(C#N)cc(C)c1Oc1nc(Nc2ccc(C#N)cc2)nc(N)c1Br [ETR, etravirine, reference compound] | 12 | 5880 | 2940 | 2 | – | 2 | – | –
COc1cc(F)c(Oc2cc(Cl)nc(Nc3ccc(C#N)cc3)n2)c(F)c1 [Compound 27, 4-((4-chloro-6–(2,6-difluoro-4-methoxyphenoxy)pyrimidin-2-yl)amino)benzonitrile] | 1640 | 16100 | 847 | 19 | – | 413 | – | –
O=C1Nc2ccc(Cl)cc2[C@@](C#CC2CC2)(C(F)(F)F)O1 [EFV, efavirenz, reference compound] | 5 | 20600 | – | – | – | 101 | – | –
N#Cc1ccc(Nc2nc(Cl)cc(Oc3c(F)cc(F)cc3F)n2)cc1 [Compound 28, 4-((4-chloro-6–(2,4,6-trifluorophenoxy)pyrimidin-2-yl)amino)benzonitrile] | 2530 | 14000 | 264 | 53 | – | 657 | – | –
